Results as given in ChEMBL document CHEMBL4219151, “Piperidinyl Ureas Chemically Control Defective in Cullin Neddylation 1 (DCN1)-Mediated Cullin Neddylation” (J Med Chem, 2018).
Converted amounts (≈) assume the structure as drawn. The source made the active and inactive calls. The calls are words filed in the database; no cut-off is given here.

Key:
[1] = target: T1, DCN1-like protein 4 (Homo sapiens) (UniProt Q92564); assay: Inhibition of human DCN4-mediated cullin neddylation assessed as reduction in transfer of fluorescein-5-maleimide-tagged NEDD8 from N-terminally acetylated human UBE2M to CUL2-CTD at 50 uM measured for 1 min by pulse-chase assay
T1 sequence (whole entry): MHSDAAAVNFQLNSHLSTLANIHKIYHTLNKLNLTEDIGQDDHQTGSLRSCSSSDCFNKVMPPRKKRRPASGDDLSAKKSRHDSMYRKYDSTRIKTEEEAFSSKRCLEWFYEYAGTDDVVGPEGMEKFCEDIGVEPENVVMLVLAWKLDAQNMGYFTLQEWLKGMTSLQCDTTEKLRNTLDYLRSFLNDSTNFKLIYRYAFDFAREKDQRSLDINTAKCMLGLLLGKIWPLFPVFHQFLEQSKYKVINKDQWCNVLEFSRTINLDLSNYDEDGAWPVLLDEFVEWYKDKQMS

[2] = target: DCN1-like protein 2 (Homo sapiens) (UniProt Q6PH85); assay: Inhibition of human DCN2-mediated cullin neddylation assessed as reduction in transfer of fluorescein-5-maleimide-tagged NEDD8 from N-terminally acetylated human UBE2M to CUL2-CTD at 12.5 and 50 uM measured for 10 sec by pulse-chase assay
Chain of DCN1-like protein 2 (Homo sapiens) (Q6PH85 whole entry): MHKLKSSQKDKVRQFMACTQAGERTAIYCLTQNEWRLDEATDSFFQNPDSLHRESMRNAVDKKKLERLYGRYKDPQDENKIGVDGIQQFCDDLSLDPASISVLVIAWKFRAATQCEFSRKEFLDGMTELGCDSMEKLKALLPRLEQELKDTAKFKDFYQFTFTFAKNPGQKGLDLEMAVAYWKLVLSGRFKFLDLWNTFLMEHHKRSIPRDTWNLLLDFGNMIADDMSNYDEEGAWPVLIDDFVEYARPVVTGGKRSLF

[3] = Permeability of the compound at 10 uM by PAMPA; type: ADME
In short: (§1)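 Measured in triplicate within at least one experiment; values reported as mean ± standard deviation.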

[4] = target: T2, DCN1-like protein 5 (Homo sapiens) (UniProt Q9BTE7); assay: Inhibition of human DCN5-mediated cullin neddylation assessed as reduction in transfer of fluorescein-5-maleimide-tagged NEDD8 from N-terminally acetylated human UBE2M to CUL2-CTD at 50 uM measured for 1 min by pulse-chase assay
T2 sequence (whole entry): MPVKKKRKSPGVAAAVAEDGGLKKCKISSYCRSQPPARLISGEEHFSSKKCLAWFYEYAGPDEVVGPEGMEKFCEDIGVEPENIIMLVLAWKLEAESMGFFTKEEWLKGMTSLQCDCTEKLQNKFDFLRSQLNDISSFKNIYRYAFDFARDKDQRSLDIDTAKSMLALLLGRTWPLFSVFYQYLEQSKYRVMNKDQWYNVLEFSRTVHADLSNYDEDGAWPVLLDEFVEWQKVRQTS

DCN1-like protein 1 [5] = target: T3, DCN1-like protein 1 (Homo sapiens, UniProt Q96GG9)
T3 sequence (Q96GG9 whole entry): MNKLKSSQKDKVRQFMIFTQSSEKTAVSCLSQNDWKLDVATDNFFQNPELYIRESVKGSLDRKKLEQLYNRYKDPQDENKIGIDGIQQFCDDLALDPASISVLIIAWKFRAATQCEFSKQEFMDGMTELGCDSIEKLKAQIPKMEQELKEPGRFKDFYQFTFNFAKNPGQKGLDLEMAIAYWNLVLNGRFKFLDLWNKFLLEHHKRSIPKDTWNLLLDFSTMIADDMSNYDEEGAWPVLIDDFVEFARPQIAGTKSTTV

[6] = target: T4, DCN1-like protein 3 (Homo sapiens) (UniProt Q8IWE4); assay: Inhibition of human DCN3-mediated cullin neddylation assessed as reduction in transfer of fluorescein-5-maleimide-tagged NEDD8 from N-terminally acetylated human UBE2M to CUL2-CTD at 50 uM measured for 2 mins by pulse-chase assay
T4 sequence (whole entry): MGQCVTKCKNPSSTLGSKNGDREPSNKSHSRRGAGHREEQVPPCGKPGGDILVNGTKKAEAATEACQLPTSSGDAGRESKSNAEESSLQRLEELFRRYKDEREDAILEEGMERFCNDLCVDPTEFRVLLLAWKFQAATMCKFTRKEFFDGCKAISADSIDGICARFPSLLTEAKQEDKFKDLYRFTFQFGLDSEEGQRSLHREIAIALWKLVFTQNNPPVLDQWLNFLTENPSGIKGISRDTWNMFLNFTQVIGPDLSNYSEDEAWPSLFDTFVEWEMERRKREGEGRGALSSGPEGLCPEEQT

[7] = Solubility of the compound at pH 7.4 after 18 hrs by UV-spectroscopy; type: physicochemical; conditions: buffer; in short: as §1
Homo sapiens = species: Homo sapiens; assay: Inhibition of human RBX1-catalyzed CUL2(CTD) neddylation assessed as reduction in transfer of N-terminal cys-tagged NEDD8 from UBE2M to CUL2-CTD at 12.5 uM measured up to 6 mins by pulse-chase assay
In short: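 In vitro pulse-chase monitoring NEDD8 transfer from UBE2M to the CUL2 C-terminal domain, stimulated by DCN1 together with RBX1. The CUL2 domain stands in for cullins 1-5. The assay is a variation of a previously published pulse-chase format, also run against each of the five DCN family members.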

DCN1-like protein 1 [8] = target: T3, DCN1-like protein 1; assay: Binding affinity biotinylated human GST-tagged DCN1 by ITC method
HCC95 = assay: Growth inhibition of human HCC95 cells; type: functional, cell-based
In short: (§2)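 In vitro monolayer proliferation assay in BJ cells (normal fibroblasts lacking DCN1 amplification) and HCC95 cells (squamous cell carcinoma line carrying DCN1 amplification). EC50 is reported as mean ± standard deviation from at least one experiment run in triplicate. A ">" value means less than 50% growth inhibition at the highest concentration tested.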

[9] = target: NEDD8 activating enzyme (Homo sapiens) (UniProt Q8TBC4+Q13564); assay: Inhibition of human NAE1-UBA3 E1 activating enzyme assessed as reduction in CUL3 neddylation by measuring inhibition of UBE2M thiol-ester formation at 50 uM up to 60 mins by pulse-chase assay; type: protein-complex assay
[10] = target: T4, DCN1-like protein 3 (Homo sapiens); assay: Inhibition of human DCN3 stimulated N-terminal cys-tagged NEDD8 transfer from UBE2F to CUL2(CTD)-RBX1 at 10 uM measured up to 2 mins by pulse-chase assay
BJ = assay: Growth inhibition of human BJ cells; type: cell-based; in short: as §2
DCN1-like protein 1 [11] = target: T3, DCN1-like protein 1; assay: Inhibition of human DCN1-mediated cullin neddylation assessed as reduction in transfer of fluorescein-5-maleimide-tagged NEDD8 from N-terminally acetylated human UBE2M to CUL2-CTD measured for 10 sec by pulse-chase assay

Row | SMILES | inhibition [1] | inhibition [2] | permeability ([3]; pampa, 10 µM) | inhibition [4] | IC50 (DCN1-like protein 1 [5]) | inhibition [6] | solubility at 18 h [7] | inhibition (Homo sapiens) | Kd (DCN1-like protein 1 [8]) | EC50 (HCC95) | inhibition [9] | inhibition [10] | EC50 (BJ) | EC50 (DCN1-like protein 1 [11]) | Papp at 10 µM ([3]; PAMPA, read-out: permeability)
1 | CCCC(C)N1CCC(N(Cc2ccccc2)C(=O)Nc2cccc(C(F)(F)F)c2)CC1 (centres undefined) | inactive | Active | 1400 ×10⁻⁶ cm/s | inactive | 62 nM | inactive | 57 µM (≈ 25.5 µg/mL) | inactive | 140 nM | 47000 nM | inactive | inactive | > 40000 nM | 79 nM | –
2 | CCCCN1CCC(N(Cc2ccccc2)C(=O)Nc2cccc(C(F)(F)F)c2)CC1 | – | – | – | – | 260 nM | – | 70 µM (≈ 30.3 µg/mL) | inactive | 700 nM | > 40000 nM | inactive | inactive | > 40000 nM | 140 nM | > 2200 ×10⁻⁶ cm/s
